The nature of data set [1]: Cytotoxicity against human CCRF-CEM cells after 72 hrs by MTS assay. Format: functional, cell-based. In short, it runs like this:
(§1)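 Cells seeded at 25000–35000 cells/mL, compounds from DMSO dosed at time zero as four-fold dilutions. Exposure 72 h at 37 °C, 5% CO2, with MTS added for 1–4 h and OD read at 490 nm. Survival expressed as % of mean control OD, with IC50 from dose-response curves. Run as technical duplicates in at least three biological replicates.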

Data set [2] is described as follows: Cytotoxicity against human HCT116 cells after 72 hrs by MTS assay. The class given is functional, cell-based. The following applies: HCT-116, 72 h. A digest of the protocol:
as §1

Data set [3] can be described thus: Cytotoxicity against human A549 cells after 72 hrs by MTS assay. Format: functional, cell-based. The following applies: A549, 72 h. A digest of the protocol: as §1
A short description of data set [4]: Cytotoxicity against human BJ cells after 72 hrs by MTS assay. The class given is toxicity, cell-based. In short, it runs like this: as §1
The nature of data set [5]: Cytotoxicity against human CEM/DNR cells after 72 hrs by MTS assay. The class given is functional, cell-based. A digest of the protocol:
as §1

Data set [6] is described as follows: Cytotoxicity against human K562-TAX cells after 72 hrs by MTS assay. Format: functional, cell-based. In short, it runs like this: as §1
Data set [7] in a line: Cytotoxicity against p53 deficient human HCT116 cells after 72 hrs by MTS assay. The following applies: HCT-116, 72 h. The class given is functional, cell-based. In short, it runs like this: as §1
Data set [8] can be described thus: Cytotoxicity against human U2OS cells after 72 hrs by MTS assay. The class given is functional, cell-based. In short, it runs like this: as §1
The nature of data set [9]: Therapeutic index, ratio of IC50 for human BJ cells to IC50 for human CCRF-CEM cells. The class given is cell-based. As to conditions: BJ cells versus CCRF-CEM cells, read-out: Ratio IC50.
Data set [10] is described as follows: Cytotoxicity against human K562 cells after 72 hrs by MTS assay. The class given is functional, cell-based. As to conditions: K562, 72 h. In short, it runs like this: as §1
The nature of data set [11]: Cytotoxicity against human MRC5 cells after 72 hrs by MTS assay. Format: toxicity, cell-based. In short, it runs like this:
as §1

Data set [12] is described as follows: Therapeutic index, ratio of IC50 for human MRC5 cells to IC50 for human CCRF-CEM cells. Format: cell-based. As to conditions: MRC5 cells versus CCRF-CEM cells, read-out: Ratio IC50.

As to `C=C(C)[C@@H]1CC[C@]2(C(=O)O)CC[C@]3(C)[C@H](CC[C@@H]4[C@@]5(C)CCC(=O)C(C)(C)[C@@H]5CC[C@]43C)[C@@H]12` [BETUNOLIC ACID], in [1], the IC50 is 14 µM.

Compound `CC(C)[C@@H]1CC[C@]2(C(=O)O)CC[C@]3(C)[C@H](CC[C@@H]4[C@@]5(C)C=C(O)C(=O)C(C)(C)[C@@H]5CC[C@]43C)[C@@H]12` registered an IC50 in data set [1] of 6 µM.

As for `COC(=O)CCC(=O)N[C@H]1C[C@]2(C)[C@H]3CC[C@@H]4[C@H]5[C@H]6OC[C@@]5(CCC6(C)C)CC[C@@]4(C)[C@]3(C)CC[C@H]2C(C)(C)[C@H]1O`, the IC50 in data set [1] was over 50 µM.

For the compound `CC1(C)CC[C@]23CC[C@]4(C)[C@H](CC[C@@H]5[C@@]6(C)CC([N+](=O)[O-])=C(O)C(C)(C)[C@@H]6CC[C@]54C)[C@H]2[C@H]1OC3`, the IC50 in [1] was over 50 µM.

As for `CC(C)[C@@H]1CC[C@]2(C(=O)O)CC[C@]3(C)[C@H](CC[C@@H]4[C@@]5(C)CC([N+](=O)[O-])=C(O)C(C)(C)[C@@H]5CC[C@]43C)[C@@H]12`, the IC50 in data set [2] is over 50 µM; in data set [3] it was 31.3 µM; in data set [5], 36.1 µM; in data set [6], 20.6 µM; in data set [7], over 50 µM; in data set [1], 31.8 to 32 µM. Moreover, the IC50 in [8] was over 50 µM; in data set [10], 10.1 µM. Further, the IC50 at 72 h in data set [4] and in data set [11] was over 50 µM throughout. The selectivity ratio in data set [9] and in data set [12] was over 1.6 in each case.

In turn, `CC(=O)N[C@@H]1C[C@]2(C)[C@H]3CC[C@@H]4[C@H]5[C@H]6OC[C@@]5(CCC6(C)C)CC[C@@]4(C)[C@]3(C)CC[C@H]2C(C)(C)[C@H]1OC(C)=O` registered an IC50 in [1] of over 50 µM.

For `CC1(C)CC[C@]23CC[C@]4(C)[C@H](CC[C@@H]5[C@@]6(C)C[C@H](NC(=O)CCC(=O)O)[C@H](O)C(C)(C)[C@@H]6CC[C@]54C)[C@H]2[C@H]1OC3`, in data set [1], the IC50 was over 50 µM.

In data set [1], `CC1(C)CC[C@]23CC[C@]4(C)[C@H](CC[C@@H]5[C@@]6(C)CC[C@H](O)C(C)(C)[C@@H]6CC[C@]54C)[C@H]2[C@H]1OC3` [ALLOBETULIN] had an IC50 of over 50 µM.

On to `CC(C)[C@@H]1CC[C@]2(C(=O)O)CC[C@]3(C)[C@H](CC[C@@H]4[C@@]5(C)CC([N+](=O)[O-])([N+](=O)[O-])C(=O)C(C)(C)[C@@H]5CC[C@]43C)[C@@H]12`, for which the IC50 in data set [2] was over 50 µM; in [3], over 50 µM; in data set [5], 46.6 µM; in data set [6] it was 29.9 µM; in data set [7], over 50 µM; in [1] it was 28.6 to 29 µM. In addition, the IC50 in data set [8] and in [10] was over 50 µM in each case. In addition, the IC50 at 72 h in data set [4] and in [11] was over 50 µM in each case. In addition, the selectivity ratio in data set [9] and in [12] was over 1.7 each time.

With `CC1(C)CC[C@]23CC[C@]4(C)[C@H](CC[C@@H]5[C@@]6(C)C=C(N)C(=O)C(C)(C)[C@@H]6CC[C@]54C)[C@H]2[C@H]1OC3`, in [1], the IC50 was over 50 µM.

`CC1(C)CC[C@]23CC[C@]4(C)[C@H](CC[C@@H]5[C@@]6(C)CC(Br)C(=O)C(C)(C)[C@@H]6CC[C@]54C)[C@H]2[C@H]1OC3` (some centres undefined) had an IC50 in [1] of over 50 µM.

For `CC(=O)NC1=C[C@]2(C)[C@H]3CC[C@@H]4[C@H]5[C@H]6OC[C@@]5(CCC6(C)C)CC[C@@]4(C)[C@]3(C)CC[C@H]2C(C)(C)C1=O`, the IC50 was over 50 µM in data set [2]; over 50 µM in data set [3]; 35.3 µM in data set [5]; 30.5 µM in [6]; over 50 µM in [7]; 29.9 to 30 µM in [1]. For the same compound, the IC50 in data set [8] was over 50 µM; in [10] it was 37.9 µM. Moreover, the IC50 at 72 h in data set [4] and in [11] was over 50 µM each time. Further, the selectivity ratio in [9] and in data set [12] was over 1.7 each time.

In data set [1], `CC1(C)CC[C@]23CC[C@]4(C)[C@H](CC[C@@H]5[C@@]6(C)C=C(NC7=C[C@]8(C)[C@H]9CC[C@@H]%10[C@@H]%11[C@H]%12OC[C@@]%11(CCC%12(C)C)CC[C@@]%10(C)[C@]9(C)CC[C@H]8C(C)(C)C7=O)C(=O)C(C)(C)[C@@H]6CC[C@]54C)[C@H]2[C@H]1OC3` yielded an IC50 of over 50 µM.

The compound `CC1(C)CC[C@]23CC[C@]4(C)[C@H](CC[C@@H]5[C@@]6(C)CC7=C(OCCS7)C(C)(C)[C@@H]6CC[C@]54C)[C@H]2[C@H]1OC3` came in with an IC50 in data set [1] of over 50 µM.

As for `COC(=O)CCC(=O)N[C@@H]1C[C@]2(C)[C@H]3CC[C@@H]4[C@H]5[C@H]6OC[C@@]5(CCC6(C)C)CC[C@@]4(C)[C@]3(C)CC[C@H]2C(C)(C)[C@H]1O`, in data set [1], the IC50 was over 50 µM.

Take `CC(=O)NC1C[C@]2(C)[C@H]3CC[C@@H]4[C@H]5[C@H]6OC[C@@]5(CCC6(C)C)CC[C@@]4(C)[C@]3(C)CC[C@H]2C(C)(C)C1=O` (some centres undefined): the IC50 in [2] is 42.9 µM; in data set [3], over 50 µM; in data set [5], over 50 µM; in data set [6] it was over 50 µM; in data set [7], 38.7 µM; in data set [1], 32 to 32.2 µM. Further, the IC50 is over 50 µM in [8] and 32.4 µM in [10]. Moreover, the figures for the IC50 at 72 h in data set [4] and in data set [11] were over 50 µM and 21.6 µM, respectively. The selectivity ratio in data set [9] and in data set [12] was over 1.1 each time.

`CC1(C)CC[C@]23CC[C@]4(C)[C@H](CC[C@@H]5[C@@]6(C)C[C@@H](NC(=O)CCC(=O)O)[C@H](O)C(C)(C)[C@@H]6CC[C@]54C)[C@H]2[C@H]1OC3` gave an IC50 in data set [1] of over 50 µM.

`CC1(C)CC[C@]23CC[C@]4(C)[C@H](CC[C@@H]5[C@@]6(C)CCC(=O)C(C)(C)[C@@H]6CC[C@]54C)[C@H]2[C@H]1OC3` came in with an IC50 in data set [1] of over 50 µM.

Regarding `CC(C)[C@@H]1CC[C@]2(C(=O)O)CC[C@]3(C)[C@H](CC[C@@H]4[C@@]5(C)C=C(N)C(=O)C(C)(C)[C@@H]5CC[C@]43C)[C@@H]12`, the IC50 in data set [2] is over 50 µM; in [3], over 50 µM; in [5], 33.9 µM; in [6], 20.1 µM; in data set [7] it was over 50 µM; in data set [1], 26.6 to 27 µM. Moreover, the IC50 in data set [8] and in data set [10] was over 50 µM in each case. The IC50 at 72 h in data set [4] and in data set [11] was over 50 µM each time. In addition, the selectivity ratio in data set [9] and in data set [12] was over 1.9 in each case.

On to `CC1(C)CC[C@]23CC[C@]4(C)[C@H](CC[C@@H]5[C@@]6(C)C[C@@H](N=[N+]=[N-])[C@H](O)C(C)(C)[C@@H]6CC[C@]54C)[C@H]2[C@H]1OC3`, for which, in data set [1], the IC50 was over 50 µM.

`CC(=O)N[C@H]1C[C@]2(C)[C@H]3CC[C@@H]4[C@H]5[C@H]6OC[C@@]5(CCC6(C)C)CC[C@@]4(C)[C@]3(C)CC[C@H]2C(C)(C)[C@H]1OC(C)=O`: the IC50 in [1] was over 50 µM.

Consider `CC1(C)CC[C@]23CC[C@]4(C)[C@H](CC[C@@H]5[C@@]6(C)CC(N=[N+]=[N-])C(=O)C(C)(C)[C@@H]6CC[C@]54C)[C@H]2[C@H]1OC3` (some centres undefined), for which the half-maximal inhibitory concentration (IC50) in data set [1] is over 50 µM.

With `CC1(C)CC[C@]23CC[C@]4(C)[C@H](CC[C@@H]5[C@@]6(C)CC([N+](=O)[O-])([N+](=O)[O-])C(=O)C(C)(C)[C@@H]6CC[C@]54C)[C@H]2[C@H]1OC3`, in data set [1], the IC50 was over 50 µM.

Take `CC(C)[C@@H]1CC[C@]2(C(=O)O)CC[C@]3(C)[C@H](CC[C@@H]4[C@@]5(C)CCC(=O)C(C)(C)[C@@H]5CC[C@]43C)[C@@H]12` [DIHYDROBETULONIC ACID]: in data set [1], the IC50 stood at 4 µM.

As for `CC1(C)CC[C@]23CC[C@]4(C)[C@H](CC[C@@H]5[C@@]6(C)C=C(O)C(=O)C(C)(C)[C@@H]6CC[C@]54C)[C@H]2[C@H]1OC3`, the IC50 in data set [2] was 41.6 µM; in [3], over 50 µM; in data set [5], over 50 µM; in data set [6] it was 45.3 µM; in data set [7], 33.4 µM; in data set [1] it was 13 to 13.1 µM. Moreover, the IC50 was 45.8 µM in [8] and 16.9 µM in data set [10]. Moreover, the IC50 at 72 h in data set [4] is over 50 µM; in [11] it was 25.4 µM. The selectivity ratio in data set [9] and in data set [12] was over 2.9 in each case.

In the case of `C=C(C)[C@@H]1CC[C@]2(CO)CC[C@]3(C)[C@H](CC[C@@H]4[C@@]5(C)CC[C@H](O)C(C)(C)[C@@H]5CC[C@]43C)[C@@H]12` [BETULIN], in data set [1], the IC50 was over 50 µM.

Regarding `CC1(C)CC[C@]23CC[C@]4(C)[C@H](CC[C@@H]5[C@@]6(C)C[C@H](N=[N+]=[N-])[C@H](O)C(C)(C)[C@@H]6CC[C@]54C)[C@H]2[C@H]1OC3`, in data set [1], the IC50 is over 50 µM.

In the case of `CC(C)[C@@H]1CC[C@]2(C(=O)O)CC[C@]3(C)[C@H](CC[C@@H]4[C@@]5(C)CC(Br)C(=O)C(C)(C)[C@@H]5CC[C@]43C)[C@@H]12` (some centres undefined), the IC50 in data set [1] came out at 2 µM. This lies in the single-digit micromolar range.

The record behind these values is ChEMBL document CHEMBL3856208, “Lupane and 18α-oleanane derivatives substituted in the position 2, their cytotoxicity and influence on cancer cells” (Eur J Med Chem, 2016).
